Experimental data taken from ChEMBL document CHEMBL1629686, “Substrate selectivity and a novel role in inhibitor discrimination by residue 237 in the KPC-2 beta-lactamase” (Antimicrob Agents Chemother, 2010).
Values after ≈ are worked out from the molar mass of the structure shown.

Columns and labels:
Escherichia coli [1] = assay: Antimicrobial activity against Escherichia coli DH10B harboring beta-lactamase KPC-2 T237Y mutant by agar dilution method; type: functional; settings: K-12 DH10B
In short: (§1)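 LB agar dilution MICs followed CLSI criteria, with inocula applied by Steers replicator. […] Piperacillin-tazobactam was tested at an 8:1 ratio. Wild-type and mutant blaKPC-2 were carried on pBC SK(+), or wild type on pBR322-catI, in E. coli DH10B.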

Escherichia coli [2] = assay: Antimicrobial activity against Escherichia coli DH10B harboring plasmid […] by agar dilution method; type: functional; settings: K-12 DH10B; in short: as §1
Escherichia coli [3] = assay: Antimicrobial activity against Escherichia coli DH10B harboring beta-lactamase KPC-2 T237K mutant by agar dilution method; type: functional; settings: K-12 DH10B; in short: as §1
Escherichia coli [4] = assay: Antimicrobial activity against Escherichia coli DH10B harboring beta-lactamase KPC-2 T237S mutant by agar dilution method; type: functional; settings: K-12 DH10B; in short: as §1
Escherichia coli [5] = assay: Antimicrobial activity against Escherichia coli DH10B harboring beta-lactamase KPC-2 T237C mutant by agar dilution method; type: functional; settings: K-12 DH10B; in short: as §1
Escherichia coli [6] = assay: Antimicrobial activity against Escherichia coli DH10B harboring beta-lactamase KPC-2 T237M mutant by agar dilution method; type: functional; settings: K-12 DH10B; in short: as §1
Escherichia coli [7] = assay: Antimicrobial activity against Escherichia coli DH10B harboring beta-lactamase KPC-2 T237G mutant by agar dilution method; type: functional; settings: K-12 DH10B; in short: as §1
Escherichia coli [8] = assay: Antimicrobial activity against Escherichia coli DH10B harboring beta-lactamase KPC-2 T237A mutant by agar dilution method; type: functional; settings: K-12 DH10B; in short: as §1
Escherichia coli [9] = assay: Antimicrobial activity against Escherichia coli DH10B harboring beta-lactamase KPC-2 T237I mutant by agar dilution method; type: functional; settings: K-12 DH10B; in short: as §1
Escherichia coli [10] = assay: Antimicrobial activity against Escherichia coli DH10B harboring beta-lactamase KPC-2 T237W mutant by agar dilution method; type: functional; settings: K-12 DH10B; in short: as §1
Escherichia coli [11] = assay: Antimicrobial activity against Escherichia coli DH10B harboring beta-lactamase KPC-2 T237P mutant by agar dilution method; type: functional; settings: K-12 DH10B; in short: as §1
Escherichia coli [12] = assay: Antimicrobial activity against Escherichia coli DH10B harboring beta-lactamase KPC-2 T237Q mutant by agar dilution method; type: functional; settings: K-12 DH10B; in short: as §1
Escherichia coli [13] = assay: Antimicrobial activity against Escherichia coli DH10B harboring plasmid pBC SK(+) carrying wild type beta-lactamase KPC-2 by agar dilution method; type: functional; settings: K-12 DH10B; in short: as §1
Escherichia coli [14] = assay: Antimicrobial activity against Escherichia coli DH10B harboring beta-lactamase KPC-2 T237V mutant by agar dilution method; type: functional; settings: K-12 DH10B; in short: as §1
Escherichia coli [15] = assay: Antimicrobial activity against Escherichia coli DH10B harboring beta-lactamase KPC-2 T237R mutant by agar dilution method; type: functional; settings: K-12 DH10B; in short: as §1
Escherichia coli [16] = assay: Antimicrobial activity against Escherichia coli DH10B harboring beta-lactamase KPC-2 T237E mutant by agar dilution method; type: functional; settings: K-12 DH10B; in short: as §1
Klebsiella pneumoniae [17] = assay: Antimicrobial activity against Klebsiella pneumoniae 1534 expressing beta-lactamase KPC-2 by agar dilution method; type: functional
In short: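 MICs were determined by LB agar dilution following CLSI criteria, with a Steers replicator. […] Piperacillin-tazobactam was kept at an 8:1 ratio.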

Escherichia coli [18] = assay: Antimicrobial activity against Escherichia coli DH10B by agar dilution method; type: functional; settings: K-12 DH10B; in short: as §1
Escherichia coli [19] = assay: Antimicrobial activity against Escherichia coli DH10B harboring beta-lactamase KPC-2 T237F mutant by agar dilution method; type: functional; settings: K-12 DH10B; in short: as §1
Escherichia coli [20] = assay: Antimicrobial activity against Escherichia coli DH10B harboring beta-lactamase KPC-2 T237N mutant by agar dilution method; type: functional; settings: K-12 DH10B; in short: as §1
Escherichia coli [21] = assay: Antimicrobial activity against Escherichia coli DH10B harboring plasmid pBR322-catI carrying beta-lactamase KPC-2 by agar dilution method; type: functional; settings: K-12 DH10B; in short: as §1
Escherichia coli [22] = assay: Antimicrobial activity against Escherichia coli DH10B harboring beta-lactamase KPC-2 T237H mutant by agar dilution method; type: functional; settings: K-12 DH10B; in short: as §1
Escherichia coli [23] = assay: Antimicrobial activity against Escherichia coli DH10B harboring beta-lactamase KPC-2 T237L mutant by agar dilution method; type: functional; settings: K-12 DH10B; in short: as §1
Escherichia coli [24] = assay: Antimicrobial activity against Escherichia coli DH10B harboring beta-lactamase KPC-2 T237D mutant by agar dilution method; type: functional; settings: K-12 DH10B; in short: as §1
Klebsiella pneumoniae [25] = assay: Ratio of Ki for Klebsiella pneumoniae 1534 beta-lactamase KPC-2 T237S mutant to Ki for Klebsiella pneumoniae wild type beta-lactamase KPC-2 by competitive assay
In short: (§2)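 Direct competition assay at steady state with purified enzyme at 10 nM. Inhibitor was varied from 5 μM to 5 mM, with nitrocefin 100 μM final as reporter substrate. 1/v0 was plotted against [I], and Ki(observed) was taken as y-intercept divided by slope. This was corrected by 1 + [S]/Km(nitrocefin).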

[26] = Inhibition of Klebsiella pneumoniae 1534 beta-lactamase KPC-2 T237A mutant by competitive assay; in short: as §2
[27] = Inhibition of Klebsiella pneumoniae 1534 beta-lactamase KPC-2 T237S mutant by competitive assay; in short: as §2
Klebsiella pneumoniae [28] = assay: Ratio of Ki for Klebsiella pneumoniae 1534 beta-lactamase KPC-2 T237A mutant to Ki for wild type Klebsiella pneumoniae beta-lactamase KPC-2 by competitive assay
[29] = substrate: CO/N=C(\C(=O)N[C@@H]1C(=O)N2C(C(=O)O)=C(COC(C)=O)CS[C@H]12)c1csc(N)n1; assay: (§3) Activity of Klebsiella pneumoniae 1534 beta-lactamase KPC-2 by spectrophotometric analysis
In short: (§4)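 Purified KPC-2 was expressed in E. coli (DH10B or IPTG-induced Origami2 DE3 pLys), released by periplasmic lysis, and purified by preparative isoelectric focusing. It was assayed at 10 nM in 10 mM PBS pH 7.4 at room temperature, with substrate in molar excess for pseudo-first-order conditions. Hydrolysis was read on a diode-array spectrophotometer, and Vmax and Km came from nonlinear least-squares Michaelis-Menten fits.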

[30] = substrate: O=C(Cc1cccs1)N[C@@H]1C(=O)N2C(C(=O)O)=C(/C=C/c3ccc([N+](=O)[O-])cc3[N+](=O)[O-])CS[C@H]12; assay: as §3; in short: as §4
[31] = substrate: CCN1CCN(C(=O)N[C@@H](C(=O)N[C@@H]2C(=O)N3[C@@H]2SC(C)(C)[C@@H]3C(=O)O)c2ccccc2)C(=O)C1=O; assay: as §3; in short: as §4
[32] = substrate: C[C@@H](O)[C@H]1C(=O)N2C(C(=O)O)=C(SCCNC=N)C[C@H]12; assay: as §3; in short: as §4
[33] = substrate: CC(=O)OCC1=C(C(=O)O)N2C(=O)[C@@H](NC(=O)Cc3cccs3)[C@H]2SC1; assay: as §3; in short: as §4
[34] = substrate: CO/N=C(\C(=O)N[C@@H]1C(=O)N2C(C(=O)O)=C(COC(C)=O)CS[C@H]12)c1csc(N)n1; assay: (§5) Ratio of Kcat/Km for Klebsiella pneumoniae 1534 beta-lactamase KPC-2 by spectrophotometric analysis; in short: as §4
[35] = substrate: O=C(Cc1cccs1)N[C@@H]1C(=O)N2C(C(=O)O)=C(/C=C/c3ccc([N+](=O)[O-])cc3[N+](=O)[O-])CS[C@H]12; assay: as §5; in short: as §4
[36] = substrate: CCN1CCN(C(=O)N[C@@H](C(=O)N[C@@H]2C(=O)N3[C@@H]2SC(C)(C)[C@@H]3C(=O)O)c2ccccc2)C(=O)C1=O; assay: as §5; in short: as §4
[37] = substrate: C[C@@H](O)[C@H]1C(=O)N2C(C(=O)O)=C(SCCNC=N)C[C@H]12; assay: as §5; in short: as §4
[38] = substrate: CC(=O)OCC1=C(C(=O)O)N2C(=O)[C@@H](NC(=O)Cc3cccs3)[C@H]2SC1; assay: as §5; in short: as §4

C[C@@H](O)[C@H]1C(=O)N2C(C(=O)O)=C(S[C@@H]3CN[C@H](CNS(N)(=O)=O)C3)[C@H](C)[C@H]12 [DORIPENEM]
MIC (Escherichia coli [1]): 0.06 µg/mL (≈ 0.143 µM) | MIC (Escherichia coli [2]): 0.06 µg/mL (≈ 0.143 µM) | MIC (Escherichia coli [3]): 0.06 µg/mL (≈ 0.143 µM) | MIC (Escherichia coli [4]): 0.25 µg/mL (≈ 0.595 µM) | MIC (Escherichia coli [5]): 0.06 µg/mL (≈ 0.143 µM) | MIC (Escherichia coli [6]): 0.06 µg/mL (≈ 0.143 µM) | MIC (Escherichia coli [7]): 0.06 µg/mL (≈ 0.143 µM) | MIC (Escherichia coli [8]): 0.06 µg/mL (≈ 0.143 µM) | MIC (Escherichia coli [9]): 0.06 µg/mL (≈ 0.143 µM) | MIC (Escherichia coli [10]): 0.06 µg/mL (≈ 0.143 µM) | MIC (Escherichia coli [11]): 0.06 µg/mL (≈ 0.143 µM) | MIC (Escherichia coli [12]): 0.06 µg/mL (≈ 0.143 µM) | MIC (Escherichia coli [13]): 0.25 µg/mL (≈ 0.595 µM) | MIC (Escherichia coli [14]): 0.06 µg/mL (≈ 0.143 µM) | MIC (Escherichia coli [15]): 0.06 µg/mL (≈ 0.143 µM) | MIC (Escherichia coli [16]): 0.06 µg/mL (≈ 0.143 µM) | MIC (Klebsiella pneumoniae [17]): 4 µg/mL (≈ 9.51 µM) | MIC (Escherichia coli [18]): 0.06 µg/mL (≈ 0.143 µM) | MIC (Escherichia coli [19]): 0.06 µg/mL (≈ 0.143 µM) | MIC (Escherichia coli [20]): 0.06 µg/mL (≈ 0.143 µM) | MIC (Escherichia coli [21]): 4 µg/mL (≈ 9.51 µM) | MIC (Escherichia coli [22]): 0.06 µg/mL (≈ 0.143 µM) | MIC (Escherichia coli [23]): 0.06 µg/mL (≈ 0.143 µM) | MIC (Escherichia coli [24]): 0.06 µg/mL (≈ 0.143 µM)

C[C@]1(Cn2ccnn2)[C@H](C(=O)O)N2C(=O)C[C@H]2S1(=O)=O [TAZOBACTAM]
fold change (FC) (Klebsiella pneumoniae [25]): 1.7 | Ki [26]: 174 µM | Ki [27]: 53 µM | fold change (FC) (Klebsiella pneumoniae [28]): 2.2

B1: Carbapenem-hydrolyzing beta-lactamase KPC (Klebsiella pneumoniae), Q9F663 (protein)
chain: MSLYRRLVLLSCLSWPLAGFSATALTNLVAEPFAKLEQDFGGSIGVYAMDTGSGATVSYRAEERFPLCSSFKGFLAAAVLARSQQQAGLLDTPIRYGKNALVPWSPISEKYLTTGMTVAELSAAAVQYSDNAAANLLLKELGGPAGLTAFMRSIGDTTFRLDRWELELNSAIPGDARDTSSPRAVTESLQKLTLGSALAAPQRQQFVDWLKGNTTGNHRIRAAVPADWAVGDKTGTCGVYGTANDYAVVWPTGRAPIVLAVYTRAPNKDDKHSEAVIAAAARLALEGLGVNGQ
Km [29]: 207 µM | kcat [29]: 142 s⁻¹ | Km [30]: 6 µM | kcat [30]: 52 s⁻¹ | Km [31]: 15 µM | kcat [31]: 51 s⁻¹ | Km [32]: 19 µM | kcat [32]: 19 s⁻¹ | Km [33]: 14 µM | kcat [33]: 44 s⁻¹ | kcat/Km [34]: 700000 M⁻¹ s⁻¹ | kcat/Km [35]: 8.7e+06 M⁻¹ s⁻¹ | kcat/Km [36]: 3.4e+06 M⁻¹ s⁻¹ | kcat/Km [37]: 1e+06 M⁻¹ s⁻¹ | kcat/Km [38]: 3.1e+06 M⁻¹ s⁻¹
